Shown is part of a subset that was picked to be rich in hits.
IDH1 R132H inh = blocks human IDH1 R132H reductase activity | O75874 | diaphorase/resazurin fluorescence, 60 min | inhibition, % at 10 µM | 0.18% of 70,000 active; in the data active = inhibition above about 34%; inconclusive = no clear call, values can overlap the other calls; inactive = below about 11%;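 also: 0% = DMSO and 100% = no enzyme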
Target sequence (O75874 whole entry R132H): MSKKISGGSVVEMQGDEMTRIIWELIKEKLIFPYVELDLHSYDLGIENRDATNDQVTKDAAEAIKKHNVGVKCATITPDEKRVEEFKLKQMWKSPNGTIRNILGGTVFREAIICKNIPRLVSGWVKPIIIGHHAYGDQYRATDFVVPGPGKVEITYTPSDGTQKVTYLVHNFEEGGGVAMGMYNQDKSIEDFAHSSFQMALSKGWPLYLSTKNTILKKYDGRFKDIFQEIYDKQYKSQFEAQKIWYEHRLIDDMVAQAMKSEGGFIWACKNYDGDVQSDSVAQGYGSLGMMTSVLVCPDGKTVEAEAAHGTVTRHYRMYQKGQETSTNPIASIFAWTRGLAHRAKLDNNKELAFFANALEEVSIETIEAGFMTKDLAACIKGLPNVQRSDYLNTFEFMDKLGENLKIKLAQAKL
KDM4C inh = blocks human GASC-1 (KDM4C) demethylase activity; Q9H3R0; GST-KDM4C 2-372, H3K9me3 peptide, LANCE TR-FRET; inhibition, % at 12.5 µM; 0.15% of 96,000 active; AID 720574;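 active = mean replicate inhibition above about 25%, with at least 55% of replicates also reaching it, limit read from the data, passing the limit was not always enough; inconclusive = only one of those two conditions met; inactive = neither condition met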
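Test system – GST-tagged GASC-1 (JMJD2C) catalytic fragment, aa 2-372 · Medium – HEPES buffer, pH 7.5, plus ascorbate · Reagent – H3K9me3 peptide with Fe(II)/2OG · Compound – one test concentration per compound · Timing – 30 min reaction, 60 min detection, RT · Technique – TR-FRET with Eu antibody and ULight streptavidin, EDTA stop · Read-out basis – inhibition from TR-FRET ratio decrease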
T cruzi growth-1 = T. cruzi proliferation inhibition; 5.9% of 77,000 active; inhibition, % at 8.34 µM; AID 624255; T. cruzi beta-gal in NIH3T3, GalScreen luminescence, 90 h;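 active = mean inhibition above about 93%, with at least 55% of replicates each passing it, limit read from the data, passing the limit was not always enough; inconclusive = only one of those two conditions holds; inactive = neither condition holds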
T cruzi growth-2 = blocks T. cruzi growth in NIH3T3 host cells. shares compounds with T cruzi growth-1. T. cruzi beta-gal in NIH3T3, GalScreen luminescence, 90 h. inhibition, % at 8.35 µM. 72% of 5,600 active. AID 651739;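 active = mean replicate inhibition above about 95% and at least 55% of replicates individually reaching it, limit read from the data; inconclusive = only one of the two criteria is met; inactive = neither criterion is met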
T cruzi growth-3 = inhibitors of T. cruzi proliferation; shares compounds with T cruzi growth-1; T. cruzi beta-gal in NIH3T3, GalScreen luminescence, 90 h; inhibition, % at 2.09 µM; 21% of 5,600 active; AID 651740;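 active = mean inhibition above about 95%, with at least 55% of replicates also reaching it, limit read from the data; inconclusive = meets just one of the two conditions; inactive = meets neither condition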;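 also: plate controls were neutral control median for no effect and positive control median for full effect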
3T3 cytotox = kills mouse NIH/3T3 fibroblasts; cytotoxicity (signal decrease), % at 8.35 µM; NIH/3T3 viability, CellTiter-Glo ATP luminescence, 90 h; shares compounds with T cruzi growth-1; AID 651742; 14% of 5,600 active;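 active = mean signal decrease across replicates above about 35% based on untreated-well scatter, with enough replicates individually passing, limit read from the data; inconclusive = no rule stated though some were filed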;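 also: 0% = median of neutral control wells and 100% = median of positive control wells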
NIH3T3 tox 2 = cytotoxicity in mouse NIH/3T3 fibroblasts; inhibition, % at 24.9 µM; shares compounds with T cruzi growth-1; 56% of 5,600 active; NIH/3T3 viability, CellTiter-Glo ATP luminescence, 90 h;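 active = mean loss of cell viability signal at or above a set limit, and enough replicates individually reaching it; inconclusive = meets only the mean limit or only the replicate share; inactive = meets neither condition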;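 also: 0% = median of neutral control wells and 100% = median of positive control wells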
* marks the source's active call; other numbers are inactive results.

COc1cccc(-c2ccc3c(c2)O[C@H](CN(C)C(=O)C2CCCCC2)[C@H](C)CN([C@@H](C)CO)S3(=O)=O)c1 was read as KDM4C inh -1.5, T cruzi growth-1 117.3*, T cruzi growth-2 102.6*, T cruzi growth-3 88.0, 3T3 cytotox 22.7 and NIH3T3 tox 2 88.6*.
`CC(C)CC#Cc1ccc2c(c1)O[C@@H](CN(C)Cc1ccncc1)[C@H](C)CN([C@@H](C)CO)S2(=O)=O` gave IDH1 R132H inh 1.2, KDM4C inh -1.5, T cruzi growth-1 132.2*, T cruzi growth-2 96.9*, T cruzi growth-3 104.8*, 3T3 cytotox 26.1 and NIH3T3 tox 2 103.3*.
Screening O=C(C[C@@H]1CC[C@H](NC(=O)Nc2cc(F)ccc2F)[C@@H](CO)O1)NCCCN1CCOCC1 returned IDH1 R132H inh 0.4 and KDM4C inh 0.9.
Cc1ccc(S(=O)(=O)Nc2ccc3c(c2)C(=O)N([C@H](C)CO)C[C@H](C)[C@H](CN(C)S(=O)(=O)c2ccccc2)OCCCC[C@@H](C)O3)cc1 was read as IDH1 R132H inh 0.6, KDM4C inh -1.6 and T cruzi growth-1 44.6.
Screening C[C@H]1CCCCO[C@H](CN(C)Cc2ccc(C(=O)O)cc2)[C@@H](C)CN([C@@H](C)CO)C(=O)c2cc(NC(=O)Nc3ccc(C(F)(F)F)cc3)ccc2O1 returned KDM4C inh 0.4 and T cruzi growth-1 37.4.
Screening COc1cccc(C#Cc2ccc3c(c2)O[C@H](CN(C)C(C)=O)[C@@H](C)CN([C@@H](C)CO)S3(=O)=O)c1 returned IDH1 R132H inh 0.0, KDM4C inh -0.8, T cruzi growth-1 inconclusive, T cruzi growth-2 102.2*, T cruzi growth-3 51.0, 3T3 cytotox 12.3 and NIH3T3 tox 2 49.4*.
CC(C)C#Cc1ccc2c(c1)O[C@@H](CN(C)C(=O)c1ccccc1)[C@H](C)CN([C@@H](C)CO)S2(=O)=O was read as IDH1 R132H inh -0.5, KDM4C inh -1.2 and T cruzi growth-1 92.0.
For Cc1ccc(OCC(=O)Nc2ccc3oc(-c4cccc(F)c4)nc3c2)c(C)c1 the results were IDH1 R132H inh 0.0.
Screening COCC#Cc1ccc([C@H]2[C@@H](CO)N3CCCCN(S(=O)(=O)c4cccc(OC)c4)C[C@@H]23)cc1 returned KDM4C inh -1.1 and T cruzi growth-1 15.8.
`O=C(Nc1cc(F)ccc1F)N1CCCCN2[C@H](CO)[C@@H](c3ccc(-c4cncnc4)cc3)[C@@H]2C1` gave KDM4C inh -1.9, T cruzi growth-1 112.0*, T cruzi growth-2 11.6, T cruzi growth-3 4.6, 3T3 cytotox -12.8 and NIH3T3 tox 2 -5.6.
`Cc1ccc(S(=O)(=O)N(C)C[C@@H]2Oc3ncc(C#CCC(C)C)cc3C(=O)N([C@@H](C)CO)C[C@H]2C)cc1` gave IDH1 R132H inh -0.6, KDM4C inh 0.6, T cruzi growth-1 117.2*, T cruzi growth-2 104.5*, T cruzi growth-3 84.8, 3T3 cytotox 11.4 and NIH3T3 tox 2 101.9*.
C[C@@H]1CN([C@@H](C)CO)S(=O)(=O)c2ccc(/C=C/c3ccccc3)cc2O[C@@H]1CN(C)C(=O)Nc1cccc(F)c1 was read as IDH1 R132H inh -0.5, KDM4C inh -0.3, T cruzi growth-1 126.6*, T cruzi growth-2 100.8*, T cruzi growth-3 104.6*, 3T3 cytotox inconclusive and NIH3T3 tox 2 29.1*.
`O=C(NC1CCCC1)N1CCCCN2[C@H](CO)[C@@H](c3ccc(-c4cccnc4)cc3)[C@H]2C1` gave KDM4C inh -0.4 and T cruzi growth-1 29.0.
Screening C[C@H]1CN([C@@H](C)CO)C(=O)c2cc(/C=C/c3ccccc3)cnc2O[C@@H]1CN(C)C(=O)C1CCCCC1 returned KDM4C inh 0.3, T cruzi growth-1 99.2*, T cruzi growth-2 100.8*, T cruzi growth-3 60.9, 3T3 cytotox 9.3 and NIH3T3 tox 2 inconclusive.
`CCS(=O)(=O)N[C@@H]1C=C[C@H](CC(=O)NC2Cc3ccccc3C2)O[C@H]1CO` gave IDH1 R132H inh 0.0, KDM4C inh 4.1 and T cruzi growth-1 -5.2.
For C[C@H]1CN([C@@H](C)CO)C(=O)c2cccc(NC(=O)Nc3ccc(C(F)(F)F)cc3)c2O[C@@H]1CN(C)S(=O)(=O)c1ccc(F)cc1 the results were KDM4C inh -3.6 and T cruzi growth-1 89.9.
For CO[C@@H]1CN(C)C(=O)c2ccc(NS(=O)(=O)c3ccccc3Cl)cc2OC[C@H](C)NC[C@H]1C the results were IDH1 R132H inh 0.0, KDM4C inh 0.4 and T cruzi growth-1 -3.7.
Screening O=C(C[C@H]1CC[C@H](NC(=O)c2cccc(F)c2)[C@@H](CO)O1)NCc1ccccc1 returned IDH1 R132H inh -0.1, KDM4C inh 0.8 and T cruzi growth-1 28.9.
For COc1ccc(-c2nnc(SCC(=O)Nc3cc(OC)ccc3OC)n2-c2ccccc2C)cc1 the results were IDH1 R132H inh 0.1.
C[C@H]1CN([C@@H](C)CO)S(=O)(=O)c2ccc(C#CCN(C)C)cc2O[C@H]1CN(C)Cc1ccc2c(c1)OCO2 was read as IDH1 R132H inh 2.6, KDM4C inh 5.9, T cruzi growth-1 103.5*, T cruzi growth-2 101.0*, T cruzi growth-3 52.8, 3T3 cytotox 12.7 and NIH3T3 tox 2 25.7*.
`Cc1noc(C)c1NC(=O)N(C)C[C@@H]1Oc2ccc(NC(=O)NC3CCCCC3)cc2CC(=O)N([C@H](C)CO)C[C@@H]1C` gave KDM4C inh 1.5 and T cruzi growth-1 41.6.
`Cc1cc(C)c(NC(=O)CN(c2ccc(Cl)cc2)S(C)(=O)=O)c(C)c1` gave IDH1 R132H inh 0.2.
Screening CCCN(C)C[C@H]1OCCCC[C@@H](C)Oc2ccc(NS(=O)(=O)c3ccc(C)cc3)cc2C(=O)N([C@H](C)CO)C[C@H]1C returned KDM4C inh -4.7 and T cruzi growth-1 75.2.
`CN(C)C(=O)c1ccc(-c2ccc([C@H]3[C@@H](CO)N4CCCCN(Cc5cccnc5)C[C@H]34)cc2)cc1` gave KDM4C inh -0.4, T cruzi growth-1 inconclusive, T cruzi growth-2 104.2*, T cruzi growth-3 91.0, 3T3 cytotox 2.9 and NIH3T3 tox 2 -6.8.
Screening C[C@@H]1CN([C@H](C)CO)S(=O)(=O)c2ccc(C#Cc3cccnc3)cc2O[C@@H]1CN(C)C(=O)Nc1ccc2c(c1)OCO2 returned IDH1 R132H inh 0.1, KDM4C inh -0.2, T cruzi growth-1 inconclusive, T cruzi growth-2 76.9, T cruzi growth-3 62.0, 3T3 cytotox 18.4 and NIH3T3 tox 2 40.4*.
